Results from article PMC5131535 (ACS chemical neuroscience, 2016).
Where “and” joins values, the source holds several entries; their conditions need not be identical. Identical values can stand only once.

Columns and labels:
Sigma σ1 receptor = Sigma σ1 receptor (Homo sapiens, UniProt Q99720); assay: Lead Profiling Screen; type: binding; conditions: significant interaction
Norepinephrine receptor = Norepinephrine receptor (Homo sapiens, UniProt P23975); assay: Lead Profiling Screen; type: binding; conditions: significant interaction
[1] = tested on: voltage-gated sodium channel; assay: Lead Profiling Screen; type: binding; conditions: significant interaction
Dopamine D4.2 receptor = Dopamine D4.2 receptor (Homo sapiens, UniProt P21917, DEL265-296); assay: Lead Profiling Screen; type: binding; conditions: significant interaction
L-type calcium channel = assay: Lead Profiling Screen; type: binding; conditions: significant interaction
[2] = Protein binding in plasma; conditions: human
[3] = plasma
[4] = plasma; remark: listed apart in the source
Kir7.1-M125R = molecular target: T1, Kir7.1-M125R (Homo sapiens, UniProt O60928, M125R); assay: Whole-cell voltage clamp, Kir7.1-M125R; type: cell-based
T1 sequence (O60928 1-360 M125R): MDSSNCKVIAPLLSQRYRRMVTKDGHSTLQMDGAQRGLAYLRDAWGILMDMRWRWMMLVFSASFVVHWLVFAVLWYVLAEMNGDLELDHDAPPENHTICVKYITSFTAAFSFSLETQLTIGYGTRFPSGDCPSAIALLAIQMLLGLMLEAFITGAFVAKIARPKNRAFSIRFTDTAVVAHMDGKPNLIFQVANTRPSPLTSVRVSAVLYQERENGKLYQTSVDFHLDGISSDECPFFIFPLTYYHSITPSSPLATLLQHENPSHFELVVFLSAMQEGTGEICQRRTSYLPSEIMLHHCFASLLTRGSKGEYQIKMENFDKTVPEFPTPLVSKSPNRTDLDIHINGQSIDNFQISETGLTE
Outline: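 HEK-293T cells transiently co-transfected with WT or mutant human Kir7.1 plus EGFP marker, replated next day on poly-L-lysine coverslips. Bath: 135 NaCl, 5 KCl, pH 7.4; pipette: 135 KCl, 1 EGTA, pH 7.3 (mM). Hold −75 mV, step to −120 mV for 500 ms, ramp to 120 mV. Increasing test compound concentrations superfused, then Ba²⁺ block. Inhibition at −120 mV; Hill-equation IC50, n = 5.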

[5] = plasma; remark: listed apart in the source
Kir7.1-WT-A150S = Kir7.1-WT-A150S (Homo sapiens, UniProt O60928, A150S); assay: Whole-cell patch clamp, Kir7.1-WT-A150S mutant; type: cell-based; conditions: -120 mV
Outline: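 Human Kir7.1 (WT or mutant) was transiently co-transfected with EGFP into HEK-293T cells, which were replated next day on poly-L-lysine coverslips. Whole-cell clamp used bath 5 mM KCl, pH 7.4, and pipette 135 mM KCl, pH 7.3. Cells were held at −75 mV, stepped 500 ms to −120 mV, then ramped to 120 mV, every 5 s. Increasing test-compound doses were superfused, then BaCl₂ block; current read at −120 mV; variable-slope Hill fit, mean of n = 5.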

Kir7.1-WT-A150S, sequence (O60928 whole entry A150S, the tested form may be a part): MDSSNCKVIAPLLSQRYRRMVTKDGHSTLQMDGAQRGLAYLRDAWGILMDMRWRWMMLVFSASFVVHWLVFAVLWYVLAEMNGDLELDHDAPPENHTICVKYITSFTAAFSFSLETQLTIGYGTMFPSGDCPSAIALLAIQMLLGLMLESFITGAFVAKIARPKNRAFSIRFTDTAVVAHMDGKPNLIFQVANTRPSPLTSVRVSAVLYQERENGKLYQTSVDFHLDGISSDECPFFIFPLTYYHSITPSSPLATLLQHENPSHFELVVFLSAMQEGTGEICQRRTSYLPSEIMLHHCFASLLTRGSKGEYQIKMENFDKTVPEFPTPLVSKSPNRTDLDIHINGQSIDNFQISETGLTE
Sigma σ1 receptor, sequence (Q99720 whole entry): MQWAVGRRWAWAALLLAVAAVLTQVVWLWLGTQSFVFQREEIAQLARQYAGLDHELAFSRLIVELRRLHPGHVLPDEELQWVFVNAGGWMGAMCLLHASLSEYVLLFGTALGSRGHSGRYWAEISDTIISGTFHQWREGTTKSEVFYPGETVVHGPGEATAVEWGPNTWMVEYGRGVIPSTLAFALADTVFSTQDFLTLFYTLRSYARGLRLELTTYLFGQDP
Norepinephrine receptor, sequence (P23975 whole entry): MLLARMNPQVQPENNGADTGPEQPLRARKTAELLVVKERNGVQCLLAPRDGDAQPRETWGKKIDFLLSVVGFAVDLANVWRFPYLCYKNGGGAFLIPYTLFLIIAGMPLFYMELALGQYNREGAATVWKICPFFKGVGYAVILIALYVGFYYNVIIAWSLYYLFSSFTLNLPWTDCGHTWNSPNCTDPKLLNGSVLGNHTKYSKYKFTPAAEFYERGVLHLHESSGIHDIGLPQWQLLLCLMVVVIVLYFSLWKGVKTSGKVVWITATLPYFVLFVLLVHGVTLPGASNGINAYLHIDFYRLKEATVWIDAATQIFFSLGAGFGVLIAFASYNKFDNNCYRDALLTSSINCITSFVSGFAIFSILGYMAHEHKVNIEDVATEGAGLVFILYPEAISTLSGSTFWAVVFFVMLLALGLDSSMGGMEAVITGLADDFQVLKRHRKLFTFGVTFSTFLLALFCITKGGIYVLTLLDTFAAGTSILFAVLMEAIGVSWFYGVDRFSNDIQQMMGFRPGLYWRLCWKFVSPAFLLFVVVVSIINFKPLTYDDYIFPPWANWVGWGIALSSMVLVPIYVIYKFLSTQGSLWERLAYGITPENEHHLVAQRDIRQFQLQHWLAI

SMILES	Radioligand displacement, Sigma σ1 receptor (Sigma σ1 receptor)	Radioligand displacement, Norepinephrine receptor (Norepinephrine receptor)	Radioligand displacement, voltage-gated sodium channel [1]	Radioligand displacement, Dopamine D4.2 receptor (Dopamine D4.2 receptor)	Radioligand displacement, L-type calcium channel (L-type calcium channel)	fraction unbound [2]	PPB (%Fu) Rat [3]	PPB (%Fu) Mouse [4]	Shift in IC50, patch clamp electrophysiology compared with Tl+ flux (Kir7.1-M125R)	Inhibition of outward and inward Kir7.1-M125R-mediated current (Kir7.1-M125R; 10 µM)	Effect of M125R mutation on sensitivity (Kir7.1-M125R; compared with WT)	IC50 (Kir7.1-M125R; read-out: Kir7.1-M125R IC50 (whole-cell voltage clamp), -120 mV)	PPB (%Fu) Human [5]	Effect of mutation A150S on inhibition (Kir7.1-WT-A150S; 3 µM)	IC50 (Kir7.1-WT-A150S; read-out: Kir7.1-WT-A150S IC50, patch clamp)
CC(C)OC(=O)NC1CCN(Cc2cc(Cl)c3cccnc3c2O)CC1 [Compound 19, iso-Propyl (1-((5-chloro-8-hydroxyquinolin-7-yl)methyl)piperidin-4-yl)carbamate]	> 50%	> 50%	> 50%	> 50%	> 50%	0.01	–	–	–	–	–	–	–	–	–
Oc1c(CN2CCC(Cc3ccccc3)CC2)cc(Cl)c2cccnc12 [VU714]	–	–	–	–	–	–	1.8%	0.7%	3.7 fold	fully inhibited	does not alter VU714 sensitivity	1500 nM and 1600 nM and ~2000 nM	0.5%	partial loss of inhibition	6900 nM and ~7000 nM
